The list is not random: actives were taken first. Their share in the collection is about 2.2%.
rCAG RNA binder: molecules binding r(CAG) RNA repeats; hit rate 1.3% among 370,000; r(CAG) RNA repeat, TO-PRO-1 dye displacement fluorescence; inhibition, % at 3 µM;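 active = inhibition above the plate cutoff, the mean of all test compounds on that plate plus 3 SD, cut at about 35% in these data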;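 also: higher means more dye released from RNA so lower well fluorescence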
NadD block: NadD (S. aureus) enzyme inhibition; purified NadD enzyme, colorimetric absorbance read-out; inhibition, % at 20 µM; hit rate 0.78% among 360,000; in the data active = inhibition above about 26%
ARFGAP1 inhibitor: inhibitors of rat ARFGAP1. Arfgap1-stimulated ARF1 GTP hydrolysis, GDP FP detection. Q62848. inhibition, % at 16.5 µM. hit rate 0.26% among 360,000. AID 651572;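 active = inhibition above a per-plate limit, mean inhibition of low control wells plus 3 SD, cut at about 25% in these data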
Target sequence (Q62848 1-136 limits assumed): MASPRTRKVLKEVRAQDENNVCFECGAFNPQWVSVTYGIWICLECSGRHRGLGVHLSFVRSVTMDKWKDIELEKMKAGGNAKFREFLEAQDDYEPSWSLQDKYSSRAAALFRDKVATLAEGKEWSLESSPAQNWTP
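Material: rat Arfgap1 GAP domain (His6, aa 1-136), purified enzyme. Also added: human ARF1(Δ1-17)-GTP substrate. Compound dosing: 16.5 µM single point, 1.26% DMSO. Timing: enzyme reaction 120 min at 25 °C after 20 min preincubation. Signal: GDP detection by fluorescence polarization. Read-out basis: percent inhibition of GAP-stimulated GDP formation, scaled between DMSO and no-Arfgap1 medians.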
ASAP1 inh: inhibitors of human ASAP1 ArfGAP activity | Q9ULH1 | hit rate 0.19% among 360,000 | ASAP1-stimulated ARF1 GTP hydrolysis, GDP FP detection | inhibition, % at 16.5 µM | AID 624377; in the data active = inhibition above about 25%
Target sequence (Q9ULH1 325-724 limits assumed): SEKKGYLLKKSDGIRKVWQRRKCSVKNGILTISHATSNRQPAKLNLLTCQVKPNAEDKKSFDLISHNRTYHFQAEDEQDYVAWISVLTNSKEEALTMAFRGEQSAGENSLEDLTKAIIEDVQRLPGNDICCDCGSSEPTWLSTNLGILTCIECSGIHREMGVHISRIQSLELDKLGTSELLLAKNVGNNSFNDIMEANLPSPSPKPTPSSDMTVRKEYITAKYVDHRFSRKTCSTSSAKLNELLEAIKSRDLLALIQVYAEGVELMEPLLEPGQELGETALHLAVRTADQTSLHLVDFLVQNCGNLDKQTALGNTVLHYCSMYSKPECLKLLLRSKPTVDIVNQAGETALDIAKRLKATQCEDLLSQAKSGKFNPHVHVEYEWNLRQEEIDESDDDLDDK
rCAG binder conf: r(CAG) RNA repeat binding, confirmation; shares compounds with rCAG RNA binder; hit rate 70% among 4,300; TO-PRO-1 dye displacement fluorescence; inhibition, % at 3 µM; AID 652065;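 active = inhibition above a per-plate cutoff, the mean inhibition of sample wells plus 3 SD, cut at about 35% in these data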;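 also: loss of TO-PRO-1 fluorescence as compound displaces dye from 1x1 AA loop RNA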
DNA CAG counter: DNA CAG dye complex inhibition counter-screen | shares compounds with rCAG RNA binder | d(CAG) DNA oligo TO-PRO-1 dye displacement, fluorescence | inhibition, % at 3 µM | hit rate 94% among 4,300;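 active = inhibition above its plate's cutoff, the mean test-well inhibition plus 3 SD, cut at about 4.8% in these data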;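 also: hits displace the dye from DNA and so lower well fluorescence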
Numbers stand for hits.

`O=C(NCC(c1cccs1)N1CCOCC1)c1ccccc1NS(=O)(=O)c1cccc([N+](=O)[O-])c1` (stereo not drawn) gave rCAG RNA binder 48.1, NadD block inactive, ARFGAP1 inhibitor inactive, ASAP1 inh inactive, rCAG binder conf 39.6 and DNA CAG counter 11.0.
Screening C/C(=N\Nc1c(Cl)c(Cl)nc(C(=O)O)c1Cl)c1ccc(O)cc1 returned rCAG RNA binder 40, NadD block inactive, ARFGAP1 inhibitor inactive, ASAP1 inh inactive, rCAG binder conf inactive and DNA CAG counter 4.5.
Screening COCCCN1C(=O)[C@H](CC(=O)NCCCCc2ccccc2)[C@]2(C(=O)OC)CCCCC=C12 returned rCAG RNA binder inactive.
Cc1cc(C)c2nc(NNC(=O)c3ccc(S(=O)(=O)N4CCCCC4)cc3)sc2c1 was read as rCAG RNA binder 55.2, NadD block inactive, ARFGAP1 inhibitor inactive, ASAP1 inh inactive, rCAG binder conf 37.8 and DNA CAG counter 15.0.
`CCCS(=O)(=O)NC(=O)C1(C)CCCN(C(=O)c2ccc3ccccc3c2)C1` (stereo not drawn) gave rCAG RNA binder inactive, NadD block inactive, ARFGAP1 inhibitor inactive and ASAP1 inh inactive.
For Cc1ccc(C)c(S(=O)(=O)NNC(=O)c2sc(NS(=O)(=O)c3ccccc3)nc2C)c1 the results were rCAG RNA binder 47, NadD block inactive, ARFGAP1 inhibitor inactive, ASAP1 inh inactive, rCAG binder conf inactive and DNA CAG counter 6.4.
For CCOc1ccc(NS(=O)(=O)c2ccc(NS(=O)(=O)c3ccc(SC)cc3)cc2)cc1 the results were rCAG RNA binder 49, NadD block inactive, ARFGAP1 inhibitor inactive, ASAP1 inh inactive, rCAG binder conf 55 and DNA CAG counter 18.
`COc1ccc(NS(=O)(=O)c2ccc(NS(=O)(=O)c3ccc(SC)cc3)cc2)c(OC)c1` gave rCAG RNA binder 38, NadD block inactive, ARFGAP1 inhibitor inactive, ASAP1 inh inactive, rCAG binder conf 43 and DNA CAG counter 13.
`Cc1c(Cc2ccccc2)c(=O)oc2c(C)c(OC(C)C(=O)N[C@@H](Cc3ccccc3)C(=O)O)ccc12` (stereo partly drawn) gave rCAG RNA binder 48, NadD block inactive, ARFGAP1 inhibitor inactive, ASAP1 inh inactive, rCAG binder conf 61 and DNA CAG counter 23.
Screening O=C(O)c1cc(N2N=C(C(F)(F)F)/C(=C/C=C/c3ccco3)C2=O)ccc1Cl returned rCAG RNA binder 89, NadD block 42, ARFGAP1 inhibitor inactive, ASAP1 inh inactive, rCAG binder conf 93 and DNA CAG counter 76.
For O=c1c(O)c(-c2ccc(O)c(O)c2)oc2cc(O)cc(O)c12 the results were rCAG RNA binder 36, NadD block inactive, ARFGAP1 inhibitor inactive, ASAP1 inh inactive, rCAG binder conf inactive and DNA CAG counter 8.1.
`CCCCn1c(O)c(/C=C/C=C/C=Nc2ccccc2)sc1=S` gave rCAG RNA binder 40, NadD block inactive, ARFGAP1 inhibitor inactive, ASAP1 inh inactive, rCAG binder conf inactive and DNA CAG counter 18.
COCCNc1nc(NCc2ccc(C(C)C)cc2)c2sccc2n1 was read as rCAG RNA binder inactive, NadD block inactive, ARFGAP1 inhibitor inactive and ASAP1 inh inactive.
`O=C(O)c1ccccc1-c1ccccc1C(=O)Nc1cccc(-c2nc3ccccc3o2)c1` gave rCAG RNA binder 64.7, NadD block inactive, ARFGAP1 inhibitor inactive, ASAP1 inh inactive, rCAG binder conf 60.0 and DNA CAG counter 21.8.
For Cn1ccnc1C(=O)O[C@@H]1CCC[C@@]2(C(=O)N(Cc3ccccc3)c3ccccc32)[C@H]1NC(=O)CCc1ccccc1 the results were rCAG RNA binder inactive.
For [N-]=[N+]=NC(c1ccccc1)c1nc2ccccc2[nH]c1=O (stereo not drawn) the results were rCAG RNA binder 44.1, NadD block inactive, ARFGAP1 inhibitor inactive, ASAP1 inh inactive, rCAG binder conf inactive and DNA CAG counter inactive.
`O=C1N/C(=N\S(=O)(=O)Cc2ccccc2)S/C1=C/c1cccc([N+](=O)[O-])c1` gave rCAG RNA binder 81, NadD block inactive, ARFGAP1 inhibitor inactive, ASAP1 inh inactive, rCAG binder conf 69 and DNA CAG counter 28.
Cc1nn(-c2ccccc2)c(Cl)c1/C=C(\CC(=O)O)c1nc2ccccc2s1 was read as rCAG RNA binder 42.4, NadD block inactive, ARFGAP1 inhibitor inactive, ASAP1 inh inactive, rCAG binder conf 43.3 and DNA CAG counter 12.9.
`COc1ccc(Cl)cc1NC(=O)CN(C)S(=O)(=O)c1cccs1` gave rCAG RNA binder inactive, NadD block inactive, ARFGAP1 inhibitor inactive and ASAP1 inh inactive.
`O=C(NCC(c1cccs1)N1CCOCC1)c1cccc(S(=O)(=O)Nc2ccc(F)cc2)c1` (stereo not drawn) gave rCAG RNA binder inactive, NadD block inactive, ARFGAP1 inhibitor inactive and ASAP1 inh inactive.
For O=C(NCC(c1cccs1)N1CCOCC1)c1ccccc1NS(=O)(=O)c1cc([N+](=O)[O-])ccc1Cl (stereo not drawn) the results were rCAG RNA binder 42.0, NadD block inactive, ARFGAP1 inhibitor inactive, ASAP1 inh inactive, rCAG binder conf 40.2 and DNA CAG counter 10.8.
COc1ccc(/C=C2/SC(=S)N(Cc3ccccc3)C2=O)cc1O was read as rCAG RNA binder 44, NadD block inactive, ARFGAP1 inhibitor inactive, ASAP1 inh inactive, rCAG binder conf inactive and DNA CAG counter 14.
For COc1ccc(Cc2c(-c3cccc(Cl)c3)nc3ccc(C)cn23)c(C)c1 the results were rCAG RNA binder inactive, NadD block inactive, ARFGAP1 inhibitor inactive and ASAP1 inh inactive.
Screening CNc1ccc(Br)cc(C(=O)/C=C/c2ccc(OC)cc2)c1=O returned rCAG RNA binder 42, NadD block inactive, ARFGAP1 inhibitor inactive, ASAP1 inh inactive, rCAG binder conf 40 and DNA CAG counter 15.
Screening CC(=O)C1(C(=O)NC2CCCC2)CC(c2ccccn2)=NO1 (stereo not drawn) returned rCAG RNA binder inactive.
`CC1(C(=O)NS(=O)(=O)c2cccc(F)c2)CCN1C(=O)Cc1cccs1` (stereo not drawn) gave rCAG RNA binder inactive, NadD block inactive, ARFGAP1 inhibitor inactive and ASAP1 inh inactive.
For O=C(N/N=C/c1ccc(OCc2ccc(F)cc2)cc1)c1ccccc1 the results were rCAG RNA binder inactive, NadD block inactive, ARFGAP1 inhibitor inactive and ASAP1 inh inactive.
O=C(O)CC1(CC(=O)NCc2ccc(C(F)(F)F)cc2)CCCCC1 was read as rCAG RNA binder inactive, NadD block inactive, ARFGAP1 inhibitor inactive and ASAP1 inh inactive.
`O=c1c2c([N+](=O)[O-])cc([N+](=O)[O-])cc2sn1Cc1ccccc1` gave rCAG RNA binder inactive, NadD block inactive, ARFGAP1 inhibitor inactive and ASAP1 inh inactive.
